Laboratory results published in ChEMBL document CHEMBL1126032, “Nonpeptide renin inhibitors employing a novel 3-aza(or oxa)-2,4-dialkyl glutaric acid moiety as a P2/P3 amide bond replacement” (J Med Chem, 1992).

Key:
[1] = biological target: T1, Renin (Homo sapiens, UniProt P00797); assay: In vitro potency against purified renin at a pH of 6.0.
T1 sequence (P00797 whole entry): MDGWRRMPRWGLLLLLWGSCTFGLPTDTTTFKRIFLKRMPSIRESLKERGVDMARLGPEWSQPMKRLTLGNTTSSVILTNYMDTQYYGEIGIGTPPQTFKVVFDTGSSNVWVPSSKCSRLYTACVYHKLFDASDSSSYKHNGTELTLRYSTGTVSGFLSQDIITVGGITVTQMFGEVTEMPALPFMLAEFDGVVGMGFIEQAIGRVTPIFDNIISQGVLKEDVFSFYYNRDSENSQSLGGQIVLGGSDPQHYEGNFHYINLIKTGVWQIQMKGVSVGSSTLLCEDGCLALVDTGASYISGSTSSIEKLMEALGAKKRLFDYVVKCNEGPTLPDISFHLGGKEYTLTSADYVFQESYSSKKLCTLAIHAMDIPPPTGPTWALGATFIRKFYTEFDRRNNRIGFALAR
In short: (§1)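 Human renin, either purified enzyme or renin in plasma, was assayed at the stated pH. Inhibition was reported as IC50 in nM.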

[2] = biological target: T1, Renin; assay: In vitro potency against purified renin at a pH of 7.4; in short: as §1
[3] = biological target: T1, Renin; assay: In vitro potency against plasma renin at a pH of 7.4; assay type: cell-free; in short: as §1
[4] = biological target: T1, Renin; assay: In vitro potency against plasma renin at a pH of 6.0; assay type: cell-free; in short: as §1
[5] = Bioavailability in monkey (dose 10 mg/kg i.d. or 0.3 mg/kg i.v.); assay type: ADME, organism-based; settings: primates, in vivo, iv
In short: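 Male cynomolgus monkeys (3–5 kg), salt-depleted, fasted overnight, pentobarbital-anesthetized (15 mg/kg bolus, then 0.10 mg kg⁻¹ min⁻¹ infusion). Compound given as HCl salt solution, either iv via a leg vein or id by catheter into the proximal duodenum after laparotomy; one dose per monkey. Serial plasma levels were measured by HPLC or bioassay, and AUC was fitted to a biexponential decay. Bioavailability = dose-corrected AUC(id)/AUC(iv) × 100.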

Row | Structure (SMILES) | IC50 [1] [nM] | IC50 [3] [nM] | also measured
1 | CCN(CC)C(=O)[C@H](Cc1ccccc1)O[C@@H](C)C(=O)N[C@@H](CC1CCCCC1)[C@@H](O)[C@@H](O)CC(C)C | > 1000 |  | 
2 | CC(C)C[C@@H](N[C@@H](Cc1ccccc1)C(=O)OC(C)(C)C)C(=O)N[C@@H](CC1CCCCC1)[C@@H](O)[C@@H](O)CC(C)C | 2700 |  | 
3 | CCOC(=O)C(CCc1ccccc1)N[C@@H](CC(C)C)C(=O)N[C@@H](CC1CCCCC1)[C@@H](O)[C@@H](O)CC(C)C (single isomer, unassigned; more polar) | 160 |  | 
4 | CC(C)CC(N[C@@H](CCc1ccccc1)C(=O)OC(C)(C)C)C(=O)N[C@@H](CC1CCCCC1)[C@@H](O)[C@@H](O)CC(C)C (stereo in doubt; form 1) | 4000 |  | 
5 | CC(C)CC(N[C@@H](CCc1ccccc1)C(=O)OC(C)(C)C)C(=O)N[C@@H](CC1CCCCC1)[C@@H](O)[C@@H](O)CC(C)C (stereo in doubt; form 2) | 1000 |  | 
6 | CCCC[C@H](N[C@@H](Cc1ccccc1)C(=O)N1CCOCC1)C(=O)N[C@@H](CC1CCCCC1)[C@@H](O)[C@@H](O)CC(C)C | 13 | 1200 | 
7 | CC(C)C[C@H](O)[C@H](O)[C@H](CC1CCCCC1)NC(=O)C(C)N[C@@H](Cc1ccccc1)C(=O)N1CCOCC1 (single isomer, unassigned; more polar) | 1000 |  | 
8 | CCOC(=O)C(CCc1ccccc1)N[C@@H](C)C(=O)N[C@@H](CC1CCCCC1)[C@@H](O)[C@@H](O)CC(C)C (single isomer, unassigned; more polar) | 150 |  | 
9 | CCCCNC(=O)[C@@H](C[C@H](O)[C@H](CC1CCCCC1)NC(=O)[C@H](CCCC)N[C@@H](Cc1ccccc1)C(=O)N1CCC(OCOC)CC1)C(C)C | 0.9 | 8.7 | bioavailability [5]: 7.1%
10 | CC(C)C[C@H](N[C@@H](Cc1ccccc1)C(=O)OC(C)(C)C)C(=O)N[C@@H](CC1CCCCC1)[C@@H](O)[C@@H](O)CC(C)C | 340 |  | 
11 | CC(C)C[C@H](O)[C@H](O)[C@H](CC1CCCCC1)NC(=O)[C@H](C)O[C@@H](Cc1ccccc1)C(=O)N1CCCC1 |  | 3700 | 
12 | CC(C)C[C@H](O)[C@H](O)[C@H](CC1CCCCC1)NC(=O)[C@H](C)O[C@@H](Cc1ccccc1)C(=O)N1CCCCC1 | 25 | 8100 | 
13 | CCCCNC(=O)[C@@H](C[C@H](O)[C@H](CC1CCCCC1)NC(=O)[C@H](CCCC)O[C@@H](Cc1ccccc1)C(=O)N1CCC(OCOC)CC1)C(C)C | 1.2 | 8.2 | 
14 | CC(C)C[C@H](O)[C@H](O)[C@H](CC1CCCCC1)NC(=O)[C@H](C)O[C@@H](Cc1ccccc1)C(=O)N1CCC1 |  | 1000 | 
15 | CCCC[C@@H](N[C@@H](Cc1ccccc1)C(=O)N1CCOCC1)C(=O)N[C@@H](CC1CCCCC1)[C@@H](O)[C@@H](O)CC(C)C | 750 |  | 
16 | CCOC(=O)C(CCc1ccccc1)N[C@@H](CC(C)C)C(=O)N[C@@H](CC1CCCCC1)[C@@H](O)[C@@H](O)CC(C)C (stereo in doubt) | 240 |  | 
17 | CC(C)C[C@H](O)[C@H](O)[C@H](CC1CCCCC1)NC(=O)C(C)N[C@H](Cc1ccccc1)C(=O)N1CCOCC1 (single isomer, unassigned) | 1000 |  | 
18 | CC(C)C[C@H](O)[C@H](O)[C@H](CC1CCCCC1)NC(=O)[C@H](C)O[C@@H](Cc1ccccc1)C(=O)N1CCOCC1 | 45 | 4300 | 
19 | CCNC(=O)[C@H](Cc1ccccc1)O[C@@H](C)C(=O)N[C@@H](CC1CCCCC1)[C@@H](O)[C@@H](O)CC(C)C | 130 |  | 
20 | CC(C)C[C@H](O)[C@H](O)[C@H](CC1CCCCC1)NC(=O)C(C)N[C@H](Cc1ccccc1)C(=O)N1CCOCC1 (single isomer, unassigned; less polar) | 1600 |  | 
21 | CCOC(=O)C(CCc1ccccc1)N[C@@H](C)C(=O)N[C@@H](CC1CCCCC1)[C@@H](O)[C@@H](O)CC(C)C (single isomer, unassigned; less polar) | 130 |  | 
22 | CC(C)C[C@H](O)[C@H](O)[C@H](CC1CCCCC1)NC(=O)C(C)N[C@@H](Cc1ccccc1)C(=O)N1CCOCC1 (single isomer, unassigned; less polar) | 85 |  | 

Second part, led by results:

Row | IC50 [1] [nM] | IC50 [3] [nM] | Structure (SMILES) | also measured
23 | 1.4 | 31 | CCC[C@H](O[C@@H](Cc1ccccc1)C(=O)N1CCC(OCOC)CC1)C(=O)N[C@@H](CC1CCCCC1)[C@@H](O)[C@@H](O)CC(C)C | IC50 [2]: 5.5 nM; IC50 [4]: 3.3 nM
24 | 1 | 13 | CCCC[C@H](O[C@@H](Cc1ccccc1)C(=O)N1CCC(OCOC)CC1)C(=O)N[C@@H](CC1CCCCC1)[C@@H](O)[C@@H](O)CC(C)C | IC50 [2]: 3.2 nM; IC50 [4]: 3 nM
25 | 31 | 1800 | CCCC[C@H](N[C@@H](Cc1ccccc1)C(=O)N1CCC(OCCOC)CC1)C(=O)N[C@@H](CC1CCCCC1)[C@@H](O)[C@@H](O)CC(C)C | 
26 | 780 |  | CCCC[C@H](O[C@@H](Cc1ccccc1)C(=O)N1CCC(OCS(C)(=O)=O)CC1)C(=O)N[C@@H](CC1CCCCC1)[C@@H](O)[C@@H](O)CC(C)C | 
27 | 0.9 | 120 | CC[C@H](O[C@@H](Cc1ccccc1)C(=O)N1CCC(OCOC)CC1)C(=O)N[C@@H](CC1CCCCC1)[C@@H](O)[C@@H](O)CC(C)C | IC50 [2]: 5.4 nM; IC50 [4]: 7.9 nM
28 | 15 | 1000 | CCCC[C@H](O[C@@H](Cc1ccccc1)C(=O)N1CCOCC1)C(=O)N[C@@H](CC1CCCCC1)[C@@H](O)[C@@H](O)CC(C)C | 
29 | 770 |  | CCCC[C@H](O[C@@H](Cc1ccccc1)C(=O)N1CCC(OC[S+](C)[O-])CC1)C(=O)N[C@@H](CC1CCCCC1)[C@@H](O)[C@@H](O)CC(C)C (some centres undefined) | 
30 | 1.8 | 120 | CCCC[C@H](O[C@@H](Cc1ccccc1)C(=O)N1CCC(SCOC)CC1)C(=O)N[C@@H](CC1CCCCC1)[C@@H](O)[C@@H](O)CC(C)C | 
31 | 1.1 | 17 | CCCC[C@H](N[C@@H](Cc1ccccc1)C(=O)N1CCC(OCOC)CC1)C(=O)N[C@@H](CC1CCCCC1)[C@@H](O)[C@@H](O)CC(C)C | IC50 [2]: 2.8 nM; IC50 [4]: 3.9 nM
32 | 130 |  | CCCC[C@H](O[C@@H](Cc1ccccc1)C(=O)N1CCC(OCSC)CC1)C(=O)N[C@@H](CC1CCCCC1)[C@@H](O)[C@@H](O)CC(C)C | 
33 |  | 340 | COCOC1CCN(C(=O)[C@H](Cc2ccccc2)O[C@@H](C)C(=O)N[C@@H](CC2CCCCC2)[C@@H](O)[C@@H](O)CC(C)C)CC1 | IC50 [2]: 7 nM; IC50 [4]: 27 nM
34 | 1100 |  | CCCCC1CCN(C(=O)[C@H](Cc2ccccc2)O[C@@H](CCCC)C(=O)N[C@@H](CC2CCCCC2)[C@@H](O)[C@@H](O)CC(C)C)CC1 | 
35 | 290 |  | CCCC[C@H](O[C@@H](Cc1ccccc1)C(=O)N1CCC(OCCC)CC1)C(=O)N[C@@H](CC1CCCCC1)[C@@H](O)[C@@H](O)CC(C)C | 
36 | 24 |  | CCCC[C@H](O[C@@H](Cc1ccccc1)C(=O)N1CCCCC1)C(=O)N[C@@H](CC1CCCCC1)[C@@H](O)[C@@H](O)CC(C)C | 
37 | 130 |  | CCCC[C@H](O[C@@H](Cc1ccccc1)C(=O)N1CCC(O)CC1)C(=O)N[C@@H](CC1CCCCC1)[C@@H](O)[C@@H](O)CC(C)C | 
38 | 44 |  | CCCC[C@H](O[C@@H](Cc1ccccc1)C(=O)N1CCC(OC)CC1)C(=O)N[C@@H](CC1CCCCC1)[C@@H](O)[C@@H](O)CC(C)C | 
39 | 160 |  | C=CCOC1CCN(C(=O)[C@H](Cc2ccccc2)O[C@@H](CCCC)C(=O)N[C@@H](CC2CCCCC2)[C@@H](O)[C@@H](O)CC(C)C)CC1 | 
40 | 18 | 1300 | CCCC[C@H](O[C@@H](Cc1ccccc1)C(=O)N1CCC(CCOC)CC1)C(=O)N[C@@H](CC1CCCCC1)[C@@H](O)[C@@H](O)CC(C)C | 
